Assay results gathered from unrelated publications.
Compare with care: the assays were run in different laboratories.
Cell line: MV4-11
Effect on: cell growth or viability

SMILES	technique	time	measurement	value
CONC(=O)c1cccc2c1cc(C)n2-c1nc2c(c(NCc3ccccc3)n1)CCCN2	–	72 h	IC50	400 nM
c1cc(N2CCC(N3CCOCC3)CC2)ccc1Nc1ccc2ncc(OCC3CCNCC3)nc2c1	XTT	7 days	EC50	≥ 28000 nM
CN(C)CCN(C)C(=O)c1ccc(-c2nc3ccc4[nH]ncc4c3c3c2CC(C)(C)CC3)cc1	resazurin	72 h	GI50	1900 nM
O=C(NO)c1ccc(Cn2cnc3c(Nc4ccc(Cl)cc4)ncnc32)cc1	MTT	72 h	IC50	60 nM
Cc1n[nH]c2ccc3nc(-c4ccc(C(=O)NCCN(C)C)cn4)c4c(c3c12)CCCCC4	resazurin	72 h	GI50	132 nM
O=C(NO)c1ccc(Cn2cnc3c(Nc4ccc(F)c(Cl)c4)ncnc32)cc1	MTT	72 h	IC50	1140 nM
NCCNC(=O)c1ccc(-c2nc3ccc4[nH]ncc4c3c3c2CCCC3)cc1	resazurin	72 h	GI50	480 nM
Fc1ccc(Oc2ccc(Nc3ccc4ncc(OCC5CCNCC5)nc4c3)cc2)cc1	XTT	7 days	EC50	960 nM
COc1cc(-c2cc(C(C)=O)n3ccccc23)c(OC)cc1Cn1ccnc1	ATP luminescence	–	IC50	70 nM
c1cc(N2CCCCC2)ccc1Nc1cc2ncc(OCC3CCNCC3)nc2cc1-c1ccc(N2CCCCC2)cc1	XTT	7 days	EC50	3000 nM
COc1ccc(Nc2ncnc3c2ncn3Cc2ccc(C(=O)NO)cc2)cc1	MTT	72 h	IC50	580 nM
O=C(NCCN1CCCC1)c1ccc(-c2nc3ccc4[nH]ncc4c3c3c2CCCC3)c(F)c1	resazurin	72 h	GI50	208 nM
c1ccc(COc2ccc(Nc3ccc4ncc(OCC5CCNCC5)nc4c3)cc2)cc1	XTT	7 days	EC50	840 nM
O=C(NO)c1ccc(Cn2cnc3c(Nc4cccc([N+](=O)[O-])c4)ncnc32)cc1	MTT	72 h	IC50	280 nM
O=C(NCC1CC1)c1ccc(-c2nc3ccc4[nH]ncc4c3c3c2CCCC3)cc1	resazurin	72 h	GI50	> 10000 nM
